# Reference: ChEMBL document CHEMBL1250546, “Synthesis of non-purine analogs of 6-aryl-9-benzylpurines, and their antimycobacterial activities. Compounds modified in the imidazole ring” (Bioorg Med Chem, 2010)
# How the values were obtained:
# [1] = Selectivity index, ratio of EC50 for african green monkey Vero cells to MIC for Mycobacterium tuberculosis H37Rv ATCC 27294; type: functional
# Vero = test: Cytotoxicity against african green monkey Vero cells; type: cell-based; conditions: Chlorocebus sabaeus
# In short: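 Mammalian-cell toxicity was measured in VERO cells and expressed as EC₅₀.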
# [2] = test system: Mycobacterium tuberculosis; test: Antibacterial activity against Mycobacterium tuberculosis H37Rv ATCC 27294 after 7 days by microplate alamar blue assay; type: functional; conditions: H37Rv ATCC 27294, 168 h
# In short: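 Microplate alamar blue assay in 7H12 medium against M. tuberculosis H37Rv ATCC 27294 and against rifampicin-, isoniazid-, streptomycin- and kanamycin-resistant Mtb strains. Bacteria were incubated with test samples for 7 days, then fluorescence was read. MIC is the lowest concentration giving at least a 90% fluorescence reduction relative to untreated controls.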
# [3] = test system: Mycobacterium tuberculosis; test: Antibacterial activity against Mycobacterium tuberculosis; type: functional
# Escherichia coli = test: Antibacterial activity against Escherichia coli; type: functional
# Staphylococcus aureus = test: Antibacterial activity against Staphylococcus aureus; type: functional
SMILES,Selectivity Index [1],EC50 (Vero),MIC [2],MIC [3],MIC (Escherichia coli),MIC (Staphylococcus aureus)
COc1ccc(Cn2cnc3c(-c4ccco4)nc(Cl)nc32)cc1,>325,> 117 µM,0.36 µM,0.39 µg/mL,,
COc1ccc(C(=O)c2cn(C)c3c(-c4ccco4)ncnc23)cc1,,,192 µM,,> 90 µg/mL,> 32 µg/mL
COc1ccc(Cn2ccc3c(-c4ccco4)ncnc32)cc1,>756,> 131 µM,0.16 µM,,> 90 µg/mL,> 32 µg/mL
COc1ccc(Cn2nnc3c(-c4ccco4)ncnc32)cc1,>54,> 130 µM,2.4 µM,,> 90 µg/mL,> 32 µg/mL
COc1ccc(Cn2cnc3c(-c4ccco4)ncnc32)cc1,>98,> 206 µM,2.1 µM,1.65 µg/mL,,
COc1ccc(Cn2ccc3c(-c4cccs4)ncnc32)cc1,114,40 µM,0.35 µM,,,
COc1ccc(Cn2cnc3c(-c4cccs4)nc(Cl)nc32)cc1,,,,0.78 µg/mL,,
COc1ccc(Cn2ccc3c(-c4ccco4)nc(Cl)nc32)cc1,1063,85 µM,0.08 µM,,> 90 µg/mL,> 32 µg/mL
COc1ccc(Cn2ccc3c(-c4ccco4)nc(OC)nc32)cc1,205,45 µM,0.22 µM,,,
CO[C@H]1/C=C/O[C@@]2(C)Oc3c(C)c(O)c4c(O)c(c(/C=N/N5CCN(C)CC5)c(O)c4c3C2=O)NC(=O)/C(C)=C\C=C\[C@H](C)[C@H](O)[C@@H](C)[C@@H](O)[C@@H](C)[C@H](OC(C)=O)[C@@H]1C [RIFAMPIN],,,,0.25 µg/mL,,
COc1ccc(C(=O)c2c[nH]c3c(-c4ccco4)ncnc23)cc1,,,> 300 µM,,> 90 µg/mL,> 32 µg/mL
COc1ccc(Cn2ccc3c(-c4cccs4)nc(Cl)nc32)cc1,691,76 µM,0.11 µM,,,
COc1ccc(Cn2ncc3c(-c4ccco4)ncnc32)cc1,>91,> 327 µM,3.6 µM,,> 90 µg/mL,> 32 µg/mL
COc1ccc(Cc2cn(C)c3c(-c4ccco4)ncnc23)cc1,,,97 µM,,> 90 µg/mL,> 32 µg/mL
